Values joined by “and” are separate entries in the source; they are usually repeats but may differ in a detail not shown here. Equal values may be shown once.
The compounds below were run against T1, 5-hydroxytryptamine receptor 2B (Homo sapiens, UniProt P41595) (assay: Agonist activity at human 5-HT2B receptor expressed in human Flp-In-293 cells assessed as induction of calcium flux incubated for 1 hr by Fluo-4 direct dye based FLIPR assay relative to 5-HT). Settings: filed as agonist.
Type: functional, cell-based

T1 sequence (P41595 whole entry): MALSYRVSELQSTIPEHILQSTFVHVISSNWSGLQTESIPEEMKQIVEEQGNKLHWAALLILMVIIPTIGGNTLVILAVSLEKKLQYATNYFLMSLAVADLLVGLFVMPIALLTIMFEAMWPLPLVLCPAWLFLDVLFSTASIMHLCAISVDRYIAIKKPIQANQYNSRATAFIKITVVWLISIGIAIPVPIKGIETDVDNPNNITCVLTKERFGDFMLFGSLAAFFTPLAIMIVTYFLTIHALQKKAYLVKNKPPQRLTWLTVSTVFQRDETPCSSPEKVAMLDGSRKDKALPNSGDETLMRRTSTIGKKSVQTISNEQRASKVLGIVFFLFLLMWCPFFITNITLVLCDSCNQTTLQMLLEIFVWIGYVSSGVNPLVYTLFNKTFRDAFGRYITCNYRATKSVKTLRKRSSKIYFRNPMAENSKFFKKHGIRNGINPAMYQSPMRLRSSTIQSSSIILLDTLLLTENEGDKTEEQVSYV

Point of comparison: COc1ccc2c(c1[C@H]1C[C@@H]1CN)CCO2, Emax 70%. Against it:
- COc1ccc2occc2c1[C@@H]1C[C@H]1CN — lower, 55%

The compounds below were run against T2, 5-hydroxytryptamine receptor 2C (Homo sapiens) (UniProt P28335) (assay: Agonist activity at human 5-HT2C INI receptor expressed in human Flp-In-293 cells assessed as induction of calcium flux incubated for 1 hr by Fluo-4 direct dye based FLIPR assay relative to 5-HT). Settings: filed as agonist.
T2 sequence (whole entry): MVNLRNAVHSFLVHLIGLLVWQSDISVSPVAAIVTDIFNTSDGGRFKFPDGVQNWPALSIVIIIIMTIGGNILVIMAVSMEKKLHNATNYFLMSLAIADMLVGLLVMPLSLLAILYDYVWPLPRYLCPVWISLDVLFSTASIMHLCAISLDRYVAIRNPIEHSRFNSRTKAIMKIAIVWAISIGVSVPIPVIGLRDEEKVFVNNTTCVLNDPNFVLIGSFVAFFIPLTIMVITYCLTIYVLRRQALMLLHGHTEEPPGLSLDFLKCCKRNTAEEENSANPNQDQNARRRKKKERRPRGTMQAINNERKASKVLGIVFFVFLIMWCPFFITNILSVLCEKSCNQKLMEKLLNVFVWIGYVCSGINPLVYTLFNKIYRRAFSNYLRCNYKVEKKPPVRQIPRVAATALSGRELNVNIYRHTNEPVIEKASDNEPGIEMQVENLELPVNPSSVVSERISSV
Type: functional, cell-based
Method in brief: (§1)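 Calcium flux in Flp-In-293 cells stably expressing the human 5-HT2C INI isoform, Fluo-4 Direct loading for 1 h at 37 °C. Drug dilutions identical to those in the parallel Tango assay, 300 s read at 1 read/s, normalized to % 5-HT. Triplicate, mean ± SEM (n = 3). Bias factors were calculated from change in relative activity, log(Emax/EC50).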

Point of comparison: NC[C@H]1C[C@@H]1c1c(OCCF)ccc2c1CCO2, Emax 93%. Against it:
- C=CCOc1ccc2c(c1[C@H]1C[C@@H]1CN)CCO2 — the same, 93%
- C=CCOc1ccc2occc2c1[C@H]1C[C@@H]1CN — lower, 92%
- CCc1cc2c([C@H]3C[C@@H]3CN)c(OCCF)ccc2o1 — the same, 93%

The compounds below were run against T3, 5-hydroxytryptamine receptor 2C (Homo sapiens, UniProt P28335) (assay: Agonist activity at human 5-HT2C INI receptor expressed in human HEK293 cells assessed as induction of beta-arrestin-2 recruitment incubated for 20 hrs by Tango assay). Settings: read-out: EC50.
T3 sequence (P28335 whole entry): T2 sequence (whole entry)
Type: cell-based
Method in brief: (§2)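 Tango assay in HTLA cells (HEK line expressing TEV-fused β-arrestin-2 and tTA-driven luciferase) transfected with 5-HT2C INI–tTA fusion carrying a TEV site. Cells were stimulated with the same dilutions used for FLIPR, 20 h at 37 °C and 5% CO2, then lysed with Bright-Glo for 20 min at room temperature and read by luminescence. Data normalized to % 5-HT and fitted sigmoidally; n = 3 in triplicate. Bias from log(Emax/EC50).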

Point of comparison: C=CCOc1ccc2c(c1[C@H]1C[C@@H]1CN)CCO2, EC50 0.267 µM. Against it:
- C=CCOc1ccc2occc2c1[C@H]1C[C@@H]1CN — 13-fold lower, 0.02 µM
- CCc1cc2c([C@H]3C[C@@H]3CN)c(OCCF)ccc2o1 — 2.8-fold lower, 0.096 µM
- C=CCOc1ccc2oc(CC)cc2c1[C@H]1C[C@@H]1CN — 8.9-fold lower, 0.03 µM
- NC[C@H]1C[C@@H]1c1c(OCCF)ccc2c1CCO2 — within 1.5-fold, 0.318 µM

Same assay, conditions: read-out: pEC50 (converted)

NC[C@H]1C[C@@H]1c1c(OCCF)ccc2c1CCO2 gave an EC50 of 0.324 µM.

Each compound was assayed against T3, 5-hydroxytryptamine receptor 2C (assay: Agonist activity at human 5-HT2C INI receptor expressed in human Flp-In-293 cells assessed as induction of calcium flux incubated for 1 hr by Fluo-4 direct dye based FLIPR assay). Settings: not given.
Type: functional, cell-based
Method in brief: as §1

Point of comparison: C=CCOc1ccc2occc2c1[C@H]1C[C@@H]1CN, EC50 0.0087 µM. Against it:
- C=CCOc1ccc2c(c1[C@H]1C[C@@H]1CN)CCO2 — 3-fold higher, 0.026 µM
- CCc1cc2c([C@H]3C[C@@H]3CN)c(OCCF)ccc2o1 — 2.5-fold higher, 0.022 µM
- C=CCOc1ccc2oc(CC)cc2c1[C@H]1C[C@@H]1CN — 2.9-fold higher, 0.025 µM
- NC[C@H]1C[C@@H]1c1c(OCCF)ccc2c1CCO2 — 4.7-fold higher, 0.041 µM

These compounds were tested against T4, 5-hydroxytryptamine receptor 2A (Homo sapiens, UniProt P28223) (assay: Agonist activity at human 5-HT2A receptor expressed in human Flp-In-293 cells assessed as induction of calcium flux incubated for 1 hr by Fluo-4 direct dye based FLIPR assay relative to 5-HT). Settings: filed as agonist.
T4 sequence (P28223 whole entry): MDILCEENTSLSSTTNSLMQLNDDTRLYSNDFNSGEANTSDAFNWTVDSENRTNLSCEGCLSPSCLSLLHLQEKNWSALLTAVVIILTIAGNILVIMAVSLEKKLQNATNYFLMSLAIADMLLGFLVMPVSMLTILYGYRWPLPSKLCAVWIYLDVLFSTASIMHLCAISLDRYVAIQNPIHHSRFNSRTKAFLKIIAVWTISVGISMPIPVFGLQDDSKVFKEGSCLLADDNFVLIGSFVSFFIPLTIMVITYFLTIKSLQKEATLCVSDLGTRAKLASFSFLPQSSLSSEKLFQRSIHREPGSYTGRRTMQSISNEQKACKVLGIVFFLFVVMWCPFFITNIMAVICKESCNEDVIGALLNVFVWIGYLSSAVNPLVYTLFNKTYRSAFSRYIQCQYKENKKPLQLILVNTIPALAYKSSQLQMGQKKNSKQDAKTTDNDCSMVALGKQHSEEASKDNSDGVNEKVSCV
Type: functional, cell-based

Point of comparison: COc1ccc2occc2c1[C@@H]1C[C@H]1CN, Emax 66%. Against it:
- COc1ccc2c(c1[C@H]1C[C@@H]1CN)CCO2 — higher, 90%
- NC[C@H]1C[C@@H]1c1c(OCCF)ccc2c1CCO2 — lower, 63%

These compounds were tested against T2, 5-hydroxytryptamine receptor 2C (Homo sapiens) (assay: Agonist activity at human 5-HT2C INI receptor expressed in human HEK293 cells assessed as induction of beta-arrestin-2 recruitment incubated for 20 hrs by Tango assay relative to 5HT). Settings: not given.
Type: cell-based
Method in brief: as §2

Point of comparison: C=CCOc1ccc2c(c1[C@H]1C[C@@H]1CN)CCO2, Emax 35%. Against it:
- C=CCOc1ccc2occc2c1[C@H]1C[C@@H]1CN — lower, 25%

Same assay, conditions: filed as agonist

Point of comparison: CCc1cc2c([C@H]3C[C@@H]3CN)c(OCCF)ccc2o1, Emax 50%. Against it:
- C[C@H]1CNCCc2ccc(Cl)cc21 — higher, 91%
- NC[C@H]1C[C@@H]1c1c(OCCF)ccc2c1CCO2 — lower, 42%

What follows are compounds tested against T4, 5-hydroxytryptamine receptor 2A. Settings: not given.

Point of comparison: CCc1cc2c([C@H]3C[C@@H]3CN)c(OCCF)ccc2o1, EC50 2.21 µM. Against it:
- C=CCOc1ccc2c(c1[C@H]1C[C@@H]1CN)CCO2 — 3.6-fold lower, 0.618 µM
- COc1ccc2c(c1[C@H]1C[C@@H]1CN)CCO2 — 19-fold lower, 0.117 µM
- C=CCOc1ccc2occc2c1[C@H]1C[C@@H]1CN — 10-fold lower, 0.213 µM
- COc1ccc2occc2c1[C@@H]1C[C@H]1CN — 20-fold lower, 0.109 µM
- NC[C@H]1C[C@@H]1c1c(OCCF)ccc2c1CCO2 — within 1.5-fold, 2.32 µM

What follows are compounds tested against T3, 5-hydroxytryptamine receptor 2C. Settings: not given.

Point of comparison: NC[C@H]1C[C@@H]1c1c(OCCF)ccc2c1CCO2, EC50 0.073 µM. Against it:
- C=CCOc1ccc2c(c1[C@H]1C[C@@H]1CN)CCO2 — 6.6-fold lower, 0.011 µM
- COc1ccc2c(c1[C@H]1C[C@@H]1CN)CCO2 — 8.2-fold lower, 0.0089 µM
- C=CCOc1ccc2occc2c1[C@H]1C[C@@H]1CN — 14-fold lower, 0.0053 µM
- CCc1cc2c([C@H]3C[C@@H]3CN)c(OCCF)ccc2o1 — 6.6-fold lower, 0.011 µM
- C=CCOc1ccc2oc(CC)cc2c1[C@H]1C[C@@H]1CN — 3.2-fold lower, 0.023 µM

For COc1ccc2occc2c1[C@@H]1C[C@H]1CN, the EC50 was 0.00676 µM and 0.0066 µM.

These compounds were tested against T1, 5-hydroxytryptamine receptor 2B. Settings: not given.

Point of comparison: CCc1cc2c([C@H]3C[C@@H]3CN)c(OCCF)ccc2o1, EC50 0.55 µM. Against it:
- C=CCOc1ccc2c(c1[C@H]1C[C@@H]1CN)CCO2 — 2.1-fold lower, 0.258 µM
- COc1ccc2c(c1[C@H]1C[C@@H]1CN)CCO2 — 7.1-fold lower, 0.077 µM
- C=CCOc1ccc2occc2c1[C@H]1C[C@@H]1CN — 1.6-fold lower, 0.348 µM
- C=CCOc1ccc2oc(CC)cc2c1[C@H]1C[C@@H]1CN — within 1.5-fold, 0.433 µM
- COc1ccc2occc2c1[C@@H]1C[C@H]1CN — within 1.5-fold, 0.725 µM

What follows are compounds tested against T2, 5-hydroxytryptamine receptor 2C (Homo sapiens) (assay: Agonist activity at human 5-HT2C receptor expressed in human Flp-In-293 cells assessed as induction of calcium flux incubated for 1 hr by Fluo-4 direct dye based FLIPR assay relative to 5-HT). Settings: filed as agonist.
Type: functional, cell-based

Point of comparison: NC[C@H]1C[C@@H]1c1c(OCCF)ccc2c1CCO2, Emax 76%. Against it:
- C=CCOc1ccc2c(c1[C@H]1C[C@@H]1CN)CCO2 — higher, 101%
- COc1ccc2c(c1[C@H]1C[C@@H]1CN)CCO2 — higher, 101%
- C=CCOc1ccc2occc2c1[C@H]1C[C@@H]1CN — higher, 103%
- CCc1cc2c([C@H]3C[C@@H]3CN)c(OCCF)ccc2o1 — higher, 106%
- COc1ccc2occc2c1[C@@H]1C[C@H]1CN — higher, 96%

Each compound was assayed against T2, 5-hydroxytryptamine receptor 2C (Homo sapiens) (assay: Agonist activity at human 5-HT2C receptor expressed in human Flp-In-293 cells assessed as induction of calcium flux by measuring log (Emax/EC50) incubated for 1 hr by Fluo-4 direct dye based FLIPR assay). Settings: not given.
Type: functional, cell-based

Point of comparison: COc1ccc2occc2c1[C@@H]1C[C@H]1CN, log(ratio) 8.16. Against it:
- COc1ccc2c(c1[C@H]1C[C@@H]1CN)CCO2 — within 0.2 log units, 8.05

These compounds were tested against T1, 5-hydroxytryptamine receptor 2B (assay: Agonist activity at human 5-HT2B receptor expressed in human Flp-In-293 cells assessed as induction of calcium flux by measuring log(Emax/EC50) incubated for 1 hr by Fluo-4 direct dye based FLIPR assay). Settings: not given.
Type: functional, cell-based

Point of comparison: COc1ccc2c(c1[C@H]1C[C@@H]1CN)CCO2, log(ratio) 6.96. Against it:
- COc1ccc2occc2c1[C@@H]1C[C@H]1CN — lower, 5.88

What follows are compounds tested against T4, 5-hydroxytryptamine receptor 2A (assay: Agonist activity at human 5-HT2A receptor expressed in human Flp-In-293 cells assessed as induction of calcium flux by measuring log(Emax/EC50) incubated for 1 hr by Fluo-4 direct dye based FLIPR assay). Settings: not given.
Type: functional, cell-based

Point of comparison: COc1ccc2c(c1[C@H]1C[C@@H]1CN)CCO2, log(ratio) 6.89. Against it:
- COc1ccc2occc2c1[C@@H]1C[C@H]1CN — within 0.2 log units, 6.78

Reference: ChEMBL document CHEMBL4680082 (J Med Chem, 2016)
